The source made the active and inactive calls.
How the values were obtained:
HepG2 [1] = test: Increase in AMPKalpha phosphorylation in human HepG2 cells at 10 uM after 4 hrs by Western blot analysis relative to untreated control; type: cell-based
Summary of the method: (§1)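 HepG2 cells in MEM with 10% FBS and antibiotics, 37 °C, 5% CO2, plated the day before to about 70% confluence. Treated with vehicle or compound at 10 uM for 4 h. Whole-cell lysates were run on SDS-PAGE and Western blotted for Thr172-phospho-AMPKa and total AMPKa. Bands were scanned and p-AMPKa was expressed as a percentage of total AMPKa. Mean ± SEM of 3 experiments.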

HepG2 [2] = test: Up regulation of LDLR expression in human HepG2 cells at 10 uM after 12 hrs by RT-PCR relative to untreated control; type: functional
Summary of the method: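 HepG2 cells (MEM, 10% FBS, about 70% confluent) treated at 10 uM for 12 h. LDLR mRNA measured by real-time RT-PCR, reverse transcription 42 °C for 15 min. Normalized to β-actin by the comparative threshold cycle method and expressed as fold of untreated control (set to 1). Mean ± SEM of 3 separate experiments.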

HepG2 [3] = test: Increase in AMPKalpha phosphorylation in human HepG2 cells at 10 uM after 4 hrs by Western blot analysis relative to untreated control relative to total AMPKalpha level; type: cell-based; summary of the method: as §1
HepG2 [4] = test: Induction of AMPKalpha phosphorylation in human HepG2 cells after 4 hrs by Western blot analysis relative to untreated control; type: cell-based
Summary of the method: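 HepG2 cultured as above, about 70% confluent, then exposed to a range of concentrations for 4 h. Western blot for Thr172-phospho-AMPKa and total AMPKa, densitometry, p-AMPKa as a percentage of total, relative to untreated cells. Mean ± SEM of 3 experiments.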

HepG2 [5] = test: Induction of AMPKalpha phosphorylation in human HepG2 cells at 10 uM by Western blot analysis relative to untreated control; type: cell-based; conditions: TDE = time-dependent effect
Summary of the method: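 Time course in HepG2: cells given 10 uM for different time intervals. Western blot for Thr172-phospho-AMPKa and total AMPKa, bands quantified, p-AMPKa as a percentage of total, compared with untreated cells. Mean ± SEM of 3 repeats.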

HepG2 [6] = test: Increase in total AMPKalpha level in human HepG2 cells at 10 uM after 4 hrs by Western blot analysis relative to untreated control; type: functional, cell-based; summary of the method: as §1
L6 = test: Induction of AMPKalpha phosphorylation in rat L6 cells; type: cell-based

SMILES | fold change (FC) (HepG2 [2]) | also measured
COc1ccc2cc3n(cc-2c1=O)CCc1cc2c(cc1-3)OCO2 |  | Activity (HepG2 [1]): Active
COc1ccc2cc3[n+](cc2c1F)CCc1cc2c(cc1-3)OCO2.[Cl-] | 1 | 
CCOc1cc2cc3[n+](cc2cc1OC)CCc1cc2c(cc1-3)OCO2.[Cl-] | 0.91 | 
CCOc1cc2c(cc1OC)-c1cc3ccc(OC)c(OC)c3c[n+]1CC2.[Cl-] | 1.02 | 
COc1cc2cc3[n+](cc2c(Cl)c1OC)CCc1cc2c(cc1-3)OCO2.[Cl-] | 0.92 | 
COc1ccc2c(c1OC)CC[n+]1cc3c(OC)c(OC)ccc3cc1-2.[Cl-] | 0.89 | 
COc1cc2c(c(OC)c1OC)-c1cc3ccc(OC)c(OC)c3c[n+]1CC2.[Cl-] | 0.88 | 
COc1cc2cc3[n+](cc2cc1OC)CCc1c-3ccc(OC)c1OC.[Cl-] | 0.92 | 
COc1cc(Br)c2cc3[n+](cc2c1O)CCc1cc2c(cc1-3)OCO2.[Cl-] | 0.94 | 
CCOc1cc2c(cc1OC)CC[n+]1cc3cc(OC)c(OC)cc3cc1-2.[Cl-] | 0.96 | 
CCOc1cc2c(cc1OC)CC[n+]1cc3c(OC)c(OC)ccc3cc1-2.[Cl-] | 1 | 
COc1cc2cc3[n+](cc2cc1OC)CCc1cc2c(cc1-3)OCO2.[Cl-] [PSEUDOBERBERINE] | 3.23 | fold change (FC) (HepG2 [3]): 2.6; Activity (HepG2 [4]): Dose-dependent effect; Activity (HepG2 [5]): tde; Activity (HepG2 [6]): Active; Activity (L6): Active; Activity (HepG2 [1]): Active
[Cl-].c1c2c(cc3c1OCO3)-c1cc3cc4c(cc3c[n+]1CC2)OCCO4 | 0.96 | 
COc1ccc2cc3[n+](cc2c1OC)CCc1cc2c(cc1-3)OCO2.[Cl-] [BERBERINE CHLORIDE] | 2.35 | fold change (FC) (HepG2 [3]): < 3.2; Activity (HepG2 [6]): Active; Activity (HepG2 [1]): Active
COc1cc2c(cc1O)-c1cc3ccc(OC)c(OC)c3c[n+]1CC2.[Cl-] [COLUMBAMINE CHLORIDE] | 1.15 | 
COc1ccc2cc3[n+](cc2c1O)CCc1cc2c(cc1-3)OCO2 |  | Activity (HepG2 [1]): Active
CCOc1cc2c(cc1OC)-c1cc3cc(OC)c(OC)cc3c[n+]1CC2.[Cl-] | 1.04 | 
COc1ccc2cc3[n+](cc2c1Cl)CCc1cc2c(cc1-3)OCO2.[Cl-] | 1.12 | 
